High-throughput results: PubChem BioAssay, Johns Hopkins Ion Channel Center
Compounds with a hit are over-represented: about 3.8% of the library has one in this group of screens.
hERG rescue: hERG rescue from dofetilide block, primary screen, cell-based, CHO-hERG, FluxOR thallium flux, dofetilide IC70; dofetilide IC70 present; activation (rescue from dofetilide block), less the hit threshold, % at 10 µM; 0.51% of 310,000 active;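 active = activation above the mean of controls blocked by dofetilide plus 5 SD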;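 also: thallium influx through hERG after potassium depolarization seen as dye fluorescence rise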
KCNK3 block: human KCNK3 channel inhibitors, primary screen, CHO cells, FluxOR thallium flux, B-score. Potassium channel subfamily K member 3 (Homo sapiens), O14649. FluxOR fluorescence; stronger effect = lower value. B-score at 10 µM. 0.84% of 340,000 active. AID 602410, 2012;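 active = B-score under library mean minus 4 SD, starting fluorescence ratio at most library mean plus 5 SD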;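 also: more negative B-score means stronger inhibition of thallium flux through KCNK3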
KCNK9 inh: KCNK9 potassium channel inhibitors, primary screen, HEK293 cells, thallium flux; FluxOR thallium flux fluorescence; stronger effect = lower value; B-score at 10 µM; 1.2% of 310,000 active; AID 488922, 2010;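 active = ratio B-score over 3 SD below the library mean, with starting fluorescence within 5 SD of its mean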;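 also: negative B-score means less thallium flux so channel inhibition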
KCNQ1 act: potentiators or activators of KCNQ1 channel, primary screen, cell-based, thallium flux, high-throughput; Potassium voltage-gated channel subfamily KQT member 1 (Homo sapiens), P51787; CHO-K1 KCNQ1, thallium flux FluxOR fluorescence; stronger effect = higher value; AID 2648, 2010; 0.35% of 310,000 active; B-score at 10 µM;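 active = fluorescence ratio B-score, a plate-corrected score, at least three library SD, with initial intensity B-score within 5 SD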
Target sequence (P51787 whole entry, looked up): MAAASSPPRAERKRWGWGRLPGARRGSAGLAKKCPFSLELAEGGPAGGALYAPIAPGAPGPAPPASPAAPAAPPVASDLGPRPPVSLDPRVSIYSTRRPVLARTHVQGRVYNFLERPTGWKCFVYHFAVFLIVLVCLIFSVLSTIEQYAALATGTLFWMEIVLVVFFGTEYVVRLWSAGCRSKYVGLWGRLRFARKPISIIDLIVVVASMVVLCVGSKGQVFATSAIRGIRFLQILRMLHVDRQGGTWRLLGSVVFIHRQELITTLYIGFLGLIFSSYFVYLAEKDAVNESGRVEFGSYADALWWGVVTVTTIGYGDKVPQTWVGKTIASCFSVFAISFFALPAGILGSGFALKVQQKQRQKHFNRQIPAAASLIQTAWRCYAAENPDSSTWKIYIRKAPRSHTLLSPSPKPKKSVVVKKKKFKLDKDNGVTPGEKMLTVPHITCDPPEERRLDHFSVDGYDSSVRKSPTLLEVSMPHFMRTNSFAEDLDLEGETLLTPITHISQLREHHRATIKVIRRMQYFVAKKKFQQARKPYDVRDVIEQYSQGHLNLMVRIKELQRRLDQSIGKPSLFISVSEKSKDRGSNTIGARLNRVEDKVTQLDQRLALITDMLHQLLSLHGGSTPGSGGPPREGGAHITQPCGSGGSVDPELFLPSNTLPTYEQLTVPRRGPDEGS
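Medium – assay buffer, equal DMSO in all wells · Material – CHO-K1 cell line with stable KCNQ1 potassium channel expression · Signal – kinetic FluxOR thallium fluorescence, 10-s 1-Hz baseline, 110-s post-stimulus read · Compound – single concentration per compound, DMSO matched to controls · Schedule – 37 °C overnight plating, 90-min dark dye load, 20-min compound pretreatment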
Kir21 block: inhibitors of mouse Kir2.1 inward-rectifier potassium channel; Inward rectifier potassium channel 2 (Mus musculus), P35561; HEK293-Kir2.1, FluxOR thallium flux fluorescence; stronger effect = lower value; B-score at 10 µM; 0.85% of 310,000 active;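 active = fluorescence ratio B-score at or below minus 3 SD of library scores, with starting-brightness B-score within 2 SD, cut at about -4.2 in these data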;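 also: channel flux triggered by added potassium and thallium sulfate stimulus; B-score of peak minus minimum fluorescence over baseline after thallium stimulus; more negative B-score means stronger Kir2.1 block with less thallium influx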
KCNQ1 block: inhibitors of human KCNQ1 channel, primary screen, cell-based, thallium flux, high-throughput. CHO-K1 KCNQ1, FluxOR thallium flux fluorescence; stronger effect = higher value. B-score at 10 µM. Potassium voltage-gated channel subfamily KQT member 1 (Homo sapiens), P51787. 1.3% of 310,000 active;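 active = compounds whose thallium flux B-score, printed positive for inhibition, exceeds three library SD while starting fluorescence stays within three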;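 also: channel opened by potassium depolarization with thallium stimulus after 20 min compound exposure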
KCNQ1 inh valid: KCNQ1 potassium channel inhibitors, confirmation, cell-based, Tl flux, duplicate; 93% of 1,600 active; shares compounds with KCNQ1 block; KCNQ1 cell line, FluxOR thallium flux fluorescence; inhibition, % at 10 µM;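 active = primary screen active, with duplicate mean exceeding buffer control mean plus 3 SD of buffer wells, cut at about 28% in these data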;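 also: 0% = buffer control ratio and 100% = XE991 inhibitor control ratio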
CHO KCNQ1 ctr: thallium flux effects in parental CHO cells, counter-screen for KCNQ1 inhibitor project, cell-based, Tl flux; parental CHO-K1, FluxOR thallium flux fluorescence ratio; stronger effect = lower value; zero means no signal rise above baseline; shares compounds with KCNQ1 block; fluorescence ratio (Tl flux) at 10 µM; 21% of 1,600 active;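 active = mean of duplicate thallium-flux fluorescence ratios in parental host cells more than 5 SD below the buffer control mean, cut at about 0.38 in these data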;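 also: ratio is peak minus minimum fluorescence divided by baseline fluorescence; actives read low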
KCNQ1 APC inh: KCNQ1 channel inhibitors, confirmation, orthogonal assay, cell-based, automated electrophysiology | AID 624120, 2012 | shares compounds with KCNQ1 block | KCNQ1-CHO cells, automated patch clamp current | calls only at 10 µM | 20% of 490 active;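 active = KCNQ1 current drop exceeding 3 SD of negative control wells, seen in both duplicate runs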;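 also: steady state current during a 2 s step from -80 to +40 mV; negative values mean current inhibition and positive values mean potentiation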
KCNQ2 spec: KCNQ2 channel inhibition, selectivity assay for KCNQ1 inhibitor project, cell-based; shares compounds with KCNQ1 block; KCNQ2 cells, FluxOR thallium flux fluorescence; inhibition, % at 10 µM; 71% of 1,600 active; AID 651746, 2012;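 active = mean percent inhibition of the KCNQ2 thallium signal more than 5 SD above the buffer-only control wells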;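 also: KCNQ2 expressed in CHO cells; 0% = buffer control wells and 100% = XE-991 inhibitor control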
KCNQ1 KCNE1 spec: KCNQ1/KCNE1 channel inhibition, selectivity assay for KCNQ1 inhibitor project, CHO-K1 cells, thallium flux, FluxOR | shares compounds with KCNQ1 block | FluxOR thallium flux fluorescence | inhibition, % at 10 µM | 77% of 1,600 active | AID 652147, 2013;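 active = mean percent inhibition of duplicate wells above the buffer-only control mean plus 3 SD of those controls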;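 also: 0% = buffer only wells and 100% = XE-991 inhibitor control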
* = called active by the depositor; i = inactive; · = no result shown; + = active, no number.

SMILES	hERG rescue	KCNK3 block	KCNK9 inh	KCNQ1 act	Kir21 block	KCNQ1 block	KCNQ1 inh valid	CHO KCNQ1 ctr	KCNQ2 spec	KCNQ1 KCNE1 spec	others
O=S(=O)(c1ccccc1)c1nc(Nc2cccc(O)c2)sc1Cl	-34	i	i	i	-5.5*	7*	94*	0.38	78%*	44%*	KCNQ1 APC inh=i
Cc1ccc(Cl)cc1N1CCN(C(=O)COc2ccc3c(c2)CCC3)CC1	-6	i	i	i	0.9	7*	118*	0.42	121%*	170%*	KCNQ1 APC inh=i
COc1ccc(N/C=C2\CCc3ccccc3C2=O)cc1	-20	i	i	i	-1.9	6*	50*	0.69	112%*	114%*
Cc1cc(C2(c3ccc(O)c(C)c3)C(=O)Nc3ccccc32)ccc1O	-6	i	i	i	0.32	7*	0	0.47	i	i
Cc1cc(N2CCCC2=O)cc(C)c1S(=O)(=O)NCCOc1ccc(C(C)(C)C)cc1	-18	i	i	i	-0.35	10*	138*	0.43	112%*	141%*	KCNQ1 APC inh=i
CC(C)NC(=O)c1sc2nc(-c3cccs3)cc(-c3cccs3)c2c1N	-10	·	i	i	2	6*	198*	0.28*	i	i
CC(C)(C)C(=O)Cn1c(=N)n(Cc2ccccc2Cl)c2ccccc21	-8	i	i	i	-0.28	i	·	·	·	·
CC(C)CSC1=NSC2=NC(=O)/C(=C\c3coc4ccccc4c3=O)C(=N)N12	-46	i	i	i	-16	25*	+	0.004*	i	i
CC(C)C[C@H](NC(=O)N1CCn2c1nc1ccccc12)C(=O)NCc1ccccc1	-5	i	i	i	-1.4	i	·	·	·	·
O=C(CN(c1ccc(Cl)c(Cl)c1)S(=O)(=O)c1ccccc1)N1CCc2ccccc2C1	-6	i	i	i	-1.8	6*	56*	0.34*	119%*	96%*
Cc1cccc(NS(=O)(=O)c2ccc(C3CCCCC3)cc2)c1	-8	i	i	i	0.01	7*	0	0.61	i	i
CC(Nc1ccc(Cl)cc1)c1cc(Cl)ccc1O (stereo not given)	-7	i	i	i	-5.8*	6*	124*	0.48	i	152%*
CCc1ccccc1N1CCN(S(=O)(=O)c2ccc(F)c(C)c2)CC1	-14	i	i	i	0.82	7*	91*	0.44	80%*	91%*	KCNQ1 APC inh=i
S=C(Nc1ccccc1)Nc1cccc(Br)c1	-18	i	i	i	0.67	8*	60*	0.47	i	60%*
CCCCCCCCNc1ncnc2ccccc12	-36	i	i	i	-8*	9*	125*	0.37*	76%*	118%*
Cc1ccc(C)c(Cn2c(C)nc3c(sc(=S)n3-c3ccccc3)c2=O)c1	-6	i	i	i	0.07	i	·	·	·	·
S=C1NC2=C(CCC/C2=C\c2ccccc2)C(c2ccccc2)N1 (stereo not given)	-3	i	i	i	-0.23	i	·	·	·	·
Cc1ccc(Cn2c(C3CCCN3c3nc(-c4cc(Cl)c(N)c(Cl)c4)cs3)nc3cc(C(=O)NCCCO)ccc32)cc1 (stereo not given)	-4	i	i	i	0.61	i	·	·	·	·
O=C(NC(=S)N1CCN(c2ccc(Cl)cc2[N+](=O)[O-])CC1)c1ccco1	-3	i	i	i	-0.05	i	·	·	·	·
CC(=O)c1c(N2CCN(c3ccccn3)CC2)nc(=S)n(-c2ccccc2)c1C	-4	i	i	i	0	i	·	·	·	·
O=C(O)c1ccc(Nc2nc3ccccc3nc2NS(=O)(=O)c2ccc(F)cc2)cc1	-13	i	i	i	2.4	i	·	·	·	·
COc1ccc(C(=O)c2sc3nc(C)cc(-c4cccs4)c3c2N)cc1OC	-10	i	i	i	-1.6	7*	199*	0.2*	i	i
Fc1cccc(Cl)c1CNc1ccc(N2CCCC2)cc1	-18	i	i	i	0.58	6*	0	0.44	72%*	40%*
CN(C)CCCN=Cc1c(O)n(Cc2ccc3c(c2)OCO3)c(=O)c2ccccc12	-16	·	i	i	0.45	i	·	·	·	·
Cc1cccc(OCC(=O)Nc2nccs2)c1C	-9	i	i	i	3	i	·	·	·	·
Cc1cccc(NC(=O)C(c2ccccc2Cl)N2CCOCC2)c1 (stereo not given)	-12	i	i	i	-0.11	i	·	·	·	·
CCOP(=O)(OCC)c1nc(-c2cccc3ccccc23)oc1N1CCOCC1	-14	i	i	i	-2	i	·	·	·	·
COc1ccc(NC(=O)NCc2ccccn2)c(OC)c1	1	i	i	i	1.3	i	·	·	·	·
Clc1ccc(-c2cc3ccccc3[nH]2)cc1	-17	i	i	i	0.87	6*	124*	0.55	i	98%*
Cc1ccc(Sc2c(CO)c(-c3ccccc3)nn2C)cc1	-18	i	i	i	2	i	·	·	·	·
